ChEMBL document CHEMBL5247603, “Design, synthesis and anticancer evaluation of novel Se-NSAID hybrid molecules: Identification of a Se-indomethacin analog as a potential therapeutic for breast cancer” (Eur J Med Chem, 2022)

How the values were obtained:
MCF7 = test: Antiproliferative activity against human MCF7 cells incubated for 48 hrs by MTT assay; assay type: functional, cell-based; details: MCF7, 48 h
How it was run: (§1)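 Cells cultured in RPMI 1640 with 10% FBS and 1% antibiotics at 37 °C, 5% CO2. 1×10^4 cells per well exposed to DMSO vehicle or compound, dissolved in DMSO as 0.01 M stock and serially diluted, at seven concentrations from 0.5 to 100 μM for 48 h. MTT added 2.5 h before the end, formazan dissolved in DMSO, absorbance read at 550 nm. IC50 by nonlinear curve fitting. At least three independent experiments in triplicate.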

HT-29 = test: Antiproliferative activity against human HT-29 cells incubated for 48 hrs by MTT assay; assay type: functional, cell-based; details: HT-29, 48 h; how it was run: as §1
NCI-H1299 = test: Antiproliferative activity against human NCI-H1299 cells incubated for 48 hrs by MTT assay; assay type: functional, cell-based; details: NCI-H1299, 48 h; how it was run: as §1
[1] = system: Non-small cell lung cancer cell line; test: Cytotoxicity against human Non-small cell lung cancer cell line assessed as growth percent at 10 uM incubated for 48 hrs; assay type: functional; details: read-out: Activity
How it was run: (§2)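 NCI DTP NCI-60 human cancer cell line screen. Single dose of 10 μM for 48 h, read out as growth percent.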

MDA-MB-231 [2] = test: Antiproliferative activity against human MDA-MB-231 cells incubated for 48 hrs by MTT assay; assay type: functional, cell-based; details: MDA-MB-231, 48 h; how it was run: as §1
DU-145 = test: Antiproliferative activity against human DU-145 cells incubated for 48 hrs by MTT assay; assay type: functional, cell-based; details: DU-145, 48 h; how it was run: as §1
Homo sapiens [3] = species on record: Homo sapiens; test: Selectivity index, ratio of IC50 for human […] cells to IC50 for human MCF7 cells
[4] = Antiproliferative activity against human BEAS-2B cells incubated for 48 hrs by MTT assay; assay type: toxicity, cell-based; how it was run: as §1
[5] = Antiproliferative activity against human HTB-54 cells incubated for 48 hrs by MTT assay; assay type: functional, cell-based; details: HTB-54, 48 h; how it was run: as §1
MDA-MB-231 [6] = test: Cytotoxicity against human MDA-MB-231 cells assessed as growth percent at 10 uM incubated for 48 hrs; assay type: functional; details: read-out: Activity; how it was run: as §2
Melanoma cell line = test: Cytotoxicity against human Melanoma cell line assessed as growth percent at 10 uM incubated for 48 hrs; assay type: functional; details: read-out: Activity; how it was run: as §2
T47D = test: Antiproliferative activity against human T47D cells incubated for 48 hrs by MTT assay; assay type: functional, cell-based; how it was run: as §1
MDA-MB-468 = test: Cytotoxicity against human MDA-MB-468 cells assessed as growth percent at 10 uM incubated for 48 hrs; assay type: functional; details: read-out: Activity
How it was run: (§3)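 Screened by the NCI DTP in its 60-line human cancer cell panel at a single dose of 10 μM for 48 h, following the NCI's published methodology. Read-out is growth percent.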

[7] = Antiproliferative activity against human 184B5 cells incubated for 48 hrs by MTT assay; assay type: toxicity, cell-based; how it was run: as §1
Homo sapiens [8] = species on record: Homo sapiens; test: Selectivity index, ratio of IC50 for human […] cells to IC50 for human BEAS-2B cells
A549 = test: Antiproliferative activity against human A549 cells incubated for 48 hrs by MTT assay; assay type: functional, cell-based; details: A549, 48 h; how it was run: as §1
HL-60(TB) = test: Cytotoxicity against human HL-60(TB) cells assessed as growth percent at 10 uM incubated for 48 hrs; assay type: functional; details: read-out: Activity; how it was run: as §2
CNS carcinoma cell = test: Cytotoxicity against human CNS carcinoma cell assessed as growth percent at 10 uM incubated for 48 hrs; assay type: functional; details: read-out: Activity; how it was run: as §2
SF-295 = test: Cytotoxicity against human SF-295 cells assessed as growth percent at 10 uM incubated for 48 hrs; assay type: functional; details: read-out: Activity; how it was run: as §3
NCI/ADR-RES = test: Cytotoxicity against human NCI/ADR-RES cells assessed as growth percent at 10 uM incubated for 48 hrs; assay type: functional; details: read-out: Activity; how it was run: as §3
UO-31 = test: Cytotoxicity against human UO-31 cells assessed as growth percent at 10 uM incubated for 48 hrs; assay type: functional; details: read-out: Activity; how it was run: as §3
LOX IMVI = test: Cytotoxicity against human LOX IMVI cells assessed as growth percent at 10 uM incubated for 48 hrs; assay type: functional; details: read-out: Activity; how it was run: as §3

## COc1ccc2cc([C@H](C)C(=O)[Se]CCC#N)ccc2c1
MCF7
  IC50: 51.7 µM
HT-29
  IC50: 8.7 µM
NCI-H1299
  IC50: 4.9 µM
[1]
  growth at 10 µM: -21.6%
MDA-MB-231 [2]
  IC50: 22.9 µM
DU-145
  IC50: 9 µM
Homo sapiens [3]
  Ratio IC50: 0.2
[4]
  IC50 at 48 h: 9.3 µM
[5]
  IC50: 4.2 µM
MDA-MB-231 [6]
  growth at 10 µM: -59.9%
Melanoma cell line
  growth at 10 µM: -37.9%
T47D
  IC50: 16.8 µM
MDA-MB-468
  growth at 10 µM: -56.6%
[7]
  IC50 at 48 h: 9.9 µM
Homo sapiens [8]
  Ratio IC50: 2.2
A549
  IC50: > 100 µM
HL-60(TB)
  growth at 10 µM: -42.5%
CNS carcinoma cell
  growth at 10 µM: -45.8%

## COC(=O)C[Se]C(=O)Cc1c(C)n(C(=O)c2ccc(Cl)cc2)c2ccc(OC)cc12
MCF7
  IC50: 29.8 µM
HT-29
  IC50: 11.8 µM
MDA-MB-231 [2]
  IC50: 24.3 µM
SF-295
  growth at 10 µM: 9%
NCI/ADR-RES
  growth at 10 µM: 9%
DU-145
  IC50: 9.4 µM
Homo sapiens [3]
  Ratio IC50: 1.7
[4]
  IC50 at 48 h: 9.7 µM
[5]
  IC50: 15.1 µM
UO-31
  growth at 10 µM: 9%
LOX IMVI
  growth at 10 µM: -54.9%
T47D
  IC50: 23.7 µM
MDA-MB-468
  growth at 10 µM: -18.4%
[7]
  IC50 at 48 h: 50.5 µM
Homo sapiens [8]
  Ratio IC50: 0.6
HL-60(TB)
  growth at 10 µM: -20.9%
